These results are taken from ChEMBL document CHEMBL1146344, “Design, synthesis, and evaluation of 2-aryl-3-heteroaryl-1,3-thiazolidin-4-ones as anti-HIV agents” (Bioorg Med Chem, 2007).

The nature of data set [1]: Cytotoxicity against MT4 cells. In kind it is cell-based. The conditions noted are these: human. The method in brief: (§1)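 Mock-infected MT-4 or CEM cultures exposed to compound dilutions at 37 °C, with incubation times as in the antiviral runs. Viable cell number determined. Means of at least two separate experiments.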
A short description of data set [2]: Cytotoxicity against CEM cells. In kind it is cell-based. To be noted: human, CEM (CCRF-CEM) cells. The essentials:
as §1

Turning to `Fc1cccc(F)c1C1SCc2nc3ccccc3n21` (configuration not stated) [THIAZOLOBENZIMIDAZOLE], the figures for the CC50 in data set [1] and in data set [2] were 19.2 µM and 50 µM, respectively.
